Activity calls are given as the source filed them. The rule behind the calls is not given here.
Experiments:
SK-MEL-28 = test: Cytotoxicity against human SK-MEL-28 cells after 4 hrs by MTT assay; format: functional, cell-based; conditions: SK-MEL-28, 4 h
786-0 = test: Cytotoxicity against human 786-0 cells after 4 hrs by MTT assay; format: functional, cell-based; conditions: 786-0, 4 h
SK-MEL-5 = test: Cytotoxicity against human SK-MEL-5 cells after 4 hrs by MTT assay; format: functional, cell-based; conditions: SK-MEL-5, 4 h
COLO 205 = test: Cytotoxicity against human COLO205 cells after 4 hrs by MTT assay; format: functional, cell-based; conditions: COLO 205, 4 h
HL-60 = test: Cytotoxicity against human HL60 cells after 4 hrs by MTT assay; format: functional, cell-based; conditions: HL-60, 4 h
MDA-MB-435 = test: Cytotoxicity against human MDA-MB-435 cells after 4 hrs by MTT assay; format: functional, cell-based; conditions: MDA-MB-435, 4 h
U-251 = test: Cytotoxicity against human U251 cells after 4 hrs by MTT assay; format: functional, cell-based; conditions: U-251, 4 h
ACHN = test: Cytotoxicity against human ACHN cells after 4 hrs by MTT assay; format: functional, cell-based
PC-3 = test: Cytotoxicity against human PC3 cells after 4 hrs by MTT assay; format: functional, cell-based; conditions: PC-3, 4 h
HOP-62 = test: Cytotoxicity against human HOP62 cells after 4 hrs by MTT assay; format: functional, cell-based; conditions: HOP-62, 4 h
UO-31 = test: Cytotoxicity against human UO31 cells after 4 hrs by MTT assay; format: functional, cell-based; conditions: UO-31, 4 h
A549 = test: Cytotoxicity against human A549 cells after 4 hrs by MTT assay; format: functional, cell-based; conditions: A549, 4 h
SNB-75 = test: Cytotoxicity against human SNB75 cells after 4 hrs by MTT assay; format: functional, cell-based; conditions: SNB-75, 4 h
MOLT-4 = test: Cytotoxicity against human MOLT4 cells after 4 hrs by MTT assay; format: functional, cell-based; conditions: MOLT-4, 4 h
Ramos [1] = test: Cytotoxicity against human Ramos cells after 4 hrs by MTT assay; format: functional, cell-based
How it was run: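 Ramos Burkitt's lymphoma cells, kept in suspension in RPMI 1640 with 10% FBS, were seeded at 4 × 10^5 cells/ml in serum-free RPMI 1640. Compounds in RPMI-1640 were added immediately, then 4 h at 37 °C, 5% CO2. MTT was added for a further 2 h, formazan dissolved in acidic isopropanol (0.04 N HCl), and A590 read. Survival was calculated against untreated medium control; 1% Triton X-100 served as positive control.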

MCF7 = test: Cytotoxicity against human MCF7 cells after 4 hrs by MTT assay; format: functional, cell-based; conditions: MCF7, 4 h
SF-295 = test: Cytotoxicity against human SF295 cells after 4 hrs by MTT assay; format: functional, cell-based; conditions: SF-295, 4 h
SN12C = test: Cytotoxicity against human SN12C cells after 4 hrs by MTT assay; format: functional, cell-based
LOX IMVI = test: Cytotoxicity against human LOXIMVI cells after 4 hrs by MTT assay; format: functional, cell-based
T47D = test: Cytotoxicity against human T47D cells after 4 hrs by MTT assay; format: functional, cell-based
MRC5 = test: Cytotoxicity against human MRC5 cells after 4 hrs by MTT assay; format: cell-based; conditions: MRC5, 4 h
How it was run: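 MRC-5 embryonic lung fibroblast monolayers in MEM with 10% FBS were seeded at 1 × 10^5 cells/ml, grown overnight, then medium was replaced with compound solution. Exposure was 4 h at 37 °C, 5% CO2, then MTT for 2 h. Formazan was dissolved in acidic isopropanol (0.04 N HCl) and absorbance read at 590 nm. Background-corrected viability was taken relative to medium-only control, with Triton X-100 as positive control.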

NCI-H226 = test: Cytotoxicity against human NCI-H226 cells after 4 hrs by MTT assay; format: functional, cell-based; conditions: NCI-H226, 4 h
EKVX = test: Cytotoxicity against human EKVX cells after 4 hrs by MTT assay; format: functional, cell-based
DU-145 = test: Cytotoxicity against human DU145 cells after 4 hrs by MTT assay; format: functional, cell-based; conditions: DU-145, 4 h
Ramos [2] = test: Induction of apoptosis in human Ramos cells assessed as disruption of mitochondrial potential after 1 hr by TMRE based flow cytometry; format: functional, cell-based
CAKI-1 = test: Cytotoxicity against human CAKI-1 cells after 4 hrs by MTT assay; format: functional, cell-based; conditions: CAKI-1, 4 h
MDA-MB-468 = test: Cytotoxicity against human MDA-MB-468 cells after 4 hrs by MTT assay; format: functional, cell-based; conditions: MDA-MB-468, 4 h
SW-620 = test: Cytotoxicity against human SW620 cells after 4 hrs by MTT assay; format: functional, cell-based; conditions: SW-620, 4 h
OVCAR-5 = test: Cytotoxicity against human OVCAR5 cells after 4 hrs by MTT assay; format: functional, cell-based; conditions: OVCAR-5, 4 h
CCRF-CEM = test: Cytotoxicity against human CCRF-CEM cells after 4 hrs by MTT assay; format: functional, cell-based
IGROV-1 = test: Cytotoxicity against human IGROV1 cells after 4 hrs by MTT assay; format: functional, cell-based; conditions: IGROV-1, 4 h
HCT-15 = test: Cytotoxicity against human HCT15 cells after 4 hrs by MTT assay; format: functional, cell-based; conditions: HCT-15, 4 h
[3] = read-out: LC50 (the source's name)

Work on `NCCNC(=O)C(CN)(Cc1ccc2ccccc2c1)Cc1ccc2ccccc2c1` yielded an IC50 (SK-MEL-28) of 3.47 µM, a TGI (SK-MEL-28) of 3.47 µM and a CC50 (SK-MEL-28; [3]) of 5.89 µM. For the same compound, the IC50 (786-0) was 3.16 µM, the TGI (786-0) was 3.31 µM and the CC50 (786-0; [3]) was 6.31 µM. The IC50 (SK-MEL-5) was 2.82 µM, the TGI (SK-MEL-5) was 3.02 µM and the CC50 (SK-MEL-5; [3]) was 5.62 µM. For the same compound, the IC50 (COLO 205) was 0.34 µM, the TGI (COLO 205) was 0.35 µM and the CC50 (COLO 205; [3]) was 0.69 µM. It also gave an IC50 (HL-60) of 0.48 µM, a TGI (HL-60) of 1.38 µM and an IC50 (MDA-MB-435) of 1.02 µM. For the same compound, the TGI (MDA-MB-435) was 2 µM, the CC50 (MDA-MB-435; [3]) was 5.62 µM and the IC50 (U-251) was 1.48 µM. It also gave a TGI (U-251) of 2.14 µM, a CC50 (U-251; [3]) of 4.68 µM and an IC50 (ACHN) of 2.75 µM. For the same compound, the TGI (ACHN) was 2.88 µM, the CC50 (ACHN; [3]) was 5.5 µM and the IC50 (PC-3) was 3.09 µM. It also gave a TGI (PC-3) of 3.31 µM, a CC50 (PC-3; [3]) of 6.61 µM and an IC50 (HOP-62) of 2.82 µM. It also gave a TGI (HOP-62) of 2.88 µM, a CC50 (HOP-62; [3]) of 5.62 µM and an IC50 (UO-31) of 2.95 µM. The TGI (UO-31) was 2.95 µM, the CC50 (UO-31; [3]) was 6.03 µM and the IC50 (A549) was 2.51 µM. The TGI (A549) was 2.88 µM, the CC50 (A549; [3]) was 5.75 µM and the IC50 (SNB-75) was 2.75 µM. For the same compound, the TGI (SNB-75) was 2.69 µM, the CC50 (SNB-75; [3]) was 5.25 µM and the IC50 (MOLT-4) was 1.41 µM. For the same compound, the TGI (MOLT-4) was 2.69 µM, the IC50 (Ramos [1]) was 4.1 µM and the IC50 (MCF7) was 1.35 µM. For the same compound, the TGI (MCF7) was 2.24 µM, the CC50 (MCF7; [3]) was 5.5 µM and the IC50 (SF-295) was 2.51 µM. The TGI (SF-295) was 2.69 µM, the CC50 (SF-295; [3]) was 5.75 µM and the IC50 (SN12C) was 3.24 µM. It also gave a TGI (SN12C) of 3.31 µM, a CC50 (SN12C; [3]) of 6.17 µM and an IC50 (LOX IMVI) of 0.62 µM. For the same compound, the TGI (LOX IMVI) was 1.7 µM, the CC50 (LOX IMVI; [3]) was 4.37 µM and the IC50 (T47D) was 3.8 µM. For the same compound, the TGI (T47D) was 3.39 µM, the CC50 (T47D; [3]) was 7.59 µM and the EC50 (MRC5) was 22 µM. The IC50 (NCI-H226) was 3.31 µM, the TGI (NCI-H226) was 3.39 µM and the CC50 (NCI-H226; [3]) was 7.24 µM. It also gave an IC50 (EKVX) of 2.69 µM, a TGI (EKVX) of 2.88 µM and a CC50 (EKVX; [3]) of 6.17 µM. It also gave an IC50 (DU-145) of 2.57 µM, a TGI (DU-145) of 2.82 µM and a CC50 (DU-145; [3]) of 5.37 µM. For the same compound, the Activity (Ramos [2]) was “Active”, the IC50 (CAKI-1) was 2.75 µM and the TGI (CAKI-1) was 3.02 µM. It also gave a CC50 (CAKI-1; [3]) of 6.17 µM, an IC50 (MDA-MB-468) of 2.75 µM and a TGI (MDA-MB-468) of 2.95 µM. It also gave a CC50 (MDA-MB-468; [3]) of 6.17 µM, an IC50 (SW-620) of 0.35 µM and a TGI (SW-620) of 0.83 µM. The CC50 (SW-620; [3]) was 3.39 µM, the IC50 (OVCAR-5) was 2.95 µM and the TGI (OVCAR-5) was 3.02 µM. For the same compound, the CC50 (OVCAR-5; [3]) was 5.75 µM, the IC50 (CCRF-CEM) was 2.24 µM and the TGI (CCRF-CEM) was 3.39 µM. For the same compound, the CC50 (CCRF-CEM; [3]) was 9.12 µM, the IC50 (IGROV-1) was 3.16 µM and the TGI (IGROV-1) was 3.24 µM. The CC50 (IGROV-1; [3]) was 7.24 µM, the IC50 (HCT-15) was 0.79 µM and the TGI (HCT-15) was 1.91 µM. It also gave a CC50 (HCT-15; [3]) of 5.01 µM.

Source: ChEMBL document CHEMBL2150936, “Anticancer activity of small amphipathic β²,²-amino acid derivatives” (Eur J Med Chem, 2012)
